Results published in ChEMBL document CHEMBL2202989, “New adamantane phenylalkylamines with σ-receptor binding affinity and anticancer activity, associated with putative antagonism of neuropathic pain” (J Med Chem, 2012).

Legend:
Assay type in all cases: functional
[1] = system: PC-3; assay: Antitumor activity against human PC3 cells xenografted in SCID mouse assessed as tumor growth inhibition at 55 mg/kg, ip administered 5 consecutive days in a week for two cycles measured after 2 cycles relative to control; conditions: PC-3, ip, route intraperitoneal, read-out: TGI
Method in brief: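 PC3 xenografts were grown in SCID mice (10^6 cells per inoculum), 14 mice (28 tumors) per group, dosed ip from about 100 mm3. The test agent was given in 5% Tween 80; paclitaxel was given in Cremophor diluted in saline, with a vehicle of 1:1 ethanol/Cremophor diluted 1:3 in saline. Volume and %ΔT/ΔC were derived from caliper readings twice weekly. Occurrence of primary tumors and of axillary and bone metastases was scored (n = 7). Two-tailed t test.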

[2] = system: IGROV-1; assay: Induction of apoptosis in human IGROV1 cells assessed as healthy cells at 50 uM using annexin V/7-AAD by FACS analysis (reference value: 86 %)
[3] = system: IGROV-1; assay: Induction of apoptosis in human IGROV1 cells assessed as healthy cells at 15 uM using annexin V/7-AAD by FACS analysis (reference value: 86 %)
[4] = system: IGROV-1; assay: Cell cycle arrest in human IGROV1 cells assessed as accumulation at S phase at 5 uM after 24 hrs using propidium iodide staining by FACS analysis (reference value: 29 %)

CN1CCN(CCCc2ccc(C(c3ccccc3)C34CC5CC(CC(C5)C3)C4)cc2)CC1 (centres undefined)
inhibition in vivo at 55 mg/kg [1]: 48% | Activity [2]: 26% | Activity [3]: 35% | Activity [4]: 27%
